Measured values from different studies.
Protocols differ between the studies behind these lines.
TEC: Tyrosine-protein kinase Tec (TEC, Homo sapiens, UniProt P42680)
TEC phosphorylated: Tyrosine-protein kinase Tec, phosphorylated (TEC, Homo sapiens, UniProt P42680)

SMILES	target	test	conditions	measurement	value
Nc1ncnc2occ(-c3ccc(NC(=O)Nc4cc(C(F)(F)F)ccc4F)cc3)c12	TEC	cell-free assay, inhibitor	20 µM	remaining signal	53%
CC(C)[C@H](NC(=O)c1cc(-c2cnn3cc(-c4ccc(OCCN5CCCCC5)cc4)cnc23)cs1)C(F)(F)F	TEC	enzyme activity, inhibitor, radiometric	15 nM	inhibition	0%
Cc1ccc(NC(=O)c2ccc(C)c(C(F)(F)F)c2)cc1C#Cc1nn(C2CCC(O)CC2)c2ncnc(N)c12 (centres unmarked)	TEC phosphorylated	enzyme activity, inhibitor	10 µM	remaining activity	24%
Oc1cccc(-c2nc(N3CCOCC3)c3oc4ncccc4c3n2)c1	TEC	cell-free assay	0.5 µM	remaining signal	113%
CC(C)(C)c1nc(-c2cccc(NS(=O)(=O)c3c(F)cccc3F)c2F)c(-c2ccnc(N)n2)s1	TEC	enzyme activity, inhibitor, radiometric	1 µM	remaining activity	87%
CN(c1ccnc(CNc2nc(Nc3ccc4c(c3)CC(=O)N4)ncc2C(F)(F)F)n1)S(C)(=O)=O	TEC	cell-free assay, competition with immobilised ligand	1 µM	remaining binding	100%
Cc1ccc(C(=O)Nc2ccc(CN3CCN(C)CC3)c(C(F)(F)F)c2)cc1C#Cc1cnc2cccnn12	TEC	enzyme activity	23.5 nM	remaining activity	84%
Nc1c(C(=O)NCc2ccc(C(=O)NCCCC3CCCCC3)cc2)cnn1-c1ccccc1	TEC	cell-free assay, competition with immobilised ligand	0.1 µM	remaining binding	100%
C[S+]([O-])c1ccc(-c2nc(-c3ccncc3)c(-c3ccc(F)cc3)[nH]2)cc1 (centres unmarked)	TEC	cell-free assay	0.5 µM	remaining signal	113%
CN1CC(Oc2cnc(C#N)cc2-c2ccn3nc(NC(=O)C4CC4)cc3c2)C1	TEC phosphorylated	enzyme activity, inhibitor	1 µM	inhibition	25%
O=C(Nc1cnn(-c2csc(C(=O)NC3COC3)c2)c1)Nc1c(F)cccc1Cl	TEC	enzyme activity, inhibitor	5 µM	remaining activity	97.7%
CN([C@@H]1CCc2c(CC(=O)O)c3ccccc3n2C1)S(=O)(=O)c1ccc(F)cc1	TEC	cell-free assay, competition with immobilised ligand	1 µM	remaining binding	100%
CC/C(=N\NC(=O)NCc1cccc(O)c1)c1ccc(O)c(C)c1O	TEC	enzyme activity, inhibitor	0.1 µM	inhibition	0.2%
CCCS(=O)(=O)Nc1ccc(F)c(C(=O)c2c[nH]c3ncc(-c4ccc(Cl)cc4)cc23)c1F	TEC	enzyme activity, inhibitor	1 µM	inhibition	< 10%
CC(=O)N1CCC(c2ccc(C(=O)NC3=NCCN3)cc2C(F)(F)F)CC1	TEC	binding, competition with immobilised ligand	1 µM	remaining binding	100%
Cc1ccc(C(=O)NCc2ccsc2)cc1C#Cc1cn(C(C)C)c2ncnc(N)c12	TEC phosphorylated	enzyme activity, inhibitor	1 µM	activity vs control	107%
CC(=O)N1CCC(c2ccc(C(=O)NC(=N)N)cc2C(F)(F)F)CC1	TEC	binding, competition with immobilised ligand	1 µM	remaining binding	100%
N#CCCc1ccc2c(c1)-c1[nH]c3ccc([N+](=O)[O-])cc3c1CC(=O)N2	TEC	cell-free assay	0.5 µM	remaining signal	120%
O=C(O)[C@@H]1[C@@H](Cn2nnc3ccccc3c2=O)CC[C@H]1C(=O)c1ccc(OCCC2CCOCC2)cc1	TEC	binding, competition with immobilised ligand	1 µM	remaining binding	95%
CCCOc1ccc(OC)c(F)c1C(=O)c1ccc(C(=O)N[C@@H]2CNC[C@H]2NC(=O)c2ccc3[nH]ncc3c2)cc1	TEC phosphorylated	enzyme activity, inhibitor	10 µM	remaining activity	50%
